Active and inactive are the calls of the source. No cut-off for these calls is given here.
Tests used:
[1] = molecular target: T1, High affinity 3',5'-cyclic-AMP phosphodiesterase 7A (Homo sapiens, UniProt Q13946); assay: Inhibition of human recombinant PDE7A1-mediated [3H]cAMP hydrolysis at 10 uM after 20 mins by scintillation proximity assay
Outline: (§1)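 Scintillation proximity assay with human recombinant full-length enzyme: PDE7A1 or PDE3A at 0.02 unit, or PDE7B at 0.5 unit. Enzyme incubated with 5 nCi [3H]cAMP for 20 min at 30 °C. SPA beads added, shaken 1 h at room temperature, then settled 30 min before counting. Single-point screens at 10 μM run in duplicate. IC50 from a sigmoidal dose−response fit.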

[2] = Cytotoxicity against rat microglia cells at 5 to 10 uM after 16 hrs by MTT assay; assay type: cell-based
Outline: (§2)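 Primary neonatal rat cortical astrocytes or microglia, after 1 week in culture, exposed to compound for 16 h. MTT at 0.5 mg/mL for 4 h, then solubilized in 10% SDS/0.01 M HCl for 12 h in the dark. Absorbance read at 595 nm. Six replications in three experiments.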

[3] = molecular target: T1, High affinity 3',5'-cyclic-AMP phosphodiesterase 7A; assay: Inhibition of human recombinant PDE7A1-mediated [3H]cAMP hydrolysis after 20 mins by scintillation proximity assay; outline: as §1
[4] = molecular target: T2, cGMP-inhibited 3',5'-cyclic phosphodiesterase 3A (Homo sapiens, UniProt Q14432); assay: Inhibition of human recombinant PDE3A-mediated [3H]cAMP hydrolysis at 10 uM after 20 mins by scintillation proximity assay; outline: as §1
T2 sequence (Q14432 whole entry): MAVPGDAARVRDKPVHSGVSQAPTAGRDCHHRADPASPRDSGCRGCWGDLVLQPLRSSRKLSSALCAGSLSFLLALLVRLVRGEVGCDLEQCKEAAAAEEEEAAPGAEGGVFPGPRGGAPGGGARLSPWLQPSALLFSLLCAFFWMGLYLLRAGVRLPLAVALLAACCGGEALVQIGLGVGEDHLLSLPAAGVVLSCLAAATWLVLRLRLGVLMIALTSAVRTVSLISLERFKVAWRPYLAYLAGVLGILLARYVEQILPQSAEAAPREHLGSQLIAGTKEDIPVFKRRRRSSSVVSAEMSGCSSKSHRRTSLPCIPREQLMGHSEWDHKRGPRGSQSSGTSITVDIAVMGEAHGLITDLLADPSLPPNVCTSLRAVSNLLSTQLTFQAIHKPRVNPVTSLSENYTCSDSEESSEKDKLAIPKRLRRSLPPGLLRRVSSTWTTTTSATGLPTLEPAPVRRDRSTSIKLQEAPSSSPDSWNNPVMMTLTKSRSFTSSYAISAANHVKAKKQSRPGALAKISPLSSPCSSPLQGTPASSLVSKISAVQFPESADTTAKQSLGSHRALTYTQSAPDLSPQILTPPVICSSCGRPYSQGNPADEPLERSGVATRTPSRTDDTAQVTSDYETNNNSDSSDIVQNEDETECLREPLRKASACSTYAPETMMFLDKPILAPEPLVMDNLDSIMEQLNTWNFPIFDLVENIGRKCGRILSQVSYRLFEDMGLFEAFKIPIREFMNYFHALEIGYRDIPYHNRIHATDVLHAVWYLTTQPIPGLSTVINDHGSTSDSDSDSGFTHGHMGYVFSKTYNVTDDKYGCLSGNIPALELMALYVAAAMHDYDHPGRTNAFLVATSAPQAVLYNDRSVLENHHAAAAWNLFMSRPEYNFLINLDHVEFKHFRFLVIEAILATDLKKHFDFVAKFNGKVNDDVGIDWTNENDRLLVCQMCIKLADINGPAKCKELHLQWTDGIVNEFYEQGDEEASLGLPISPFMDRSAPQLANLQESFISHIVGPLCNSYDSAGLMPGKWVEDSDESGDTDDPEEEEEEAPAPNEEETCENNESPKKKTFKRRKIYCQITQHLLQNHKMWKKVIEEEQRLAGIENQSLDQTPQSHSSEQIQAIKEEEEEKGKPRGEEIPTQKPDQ

[5] = Cytotoxicity against rat astrocytes at 5 to 10 uM after 16 hrs by MTT assay; assay type: cell-based; conditions: astrocyte; outline: as §2
[6] = tested on: Astrocyte; assay: Antiinflammatory activity in rat astrocytes assessed as inhibition of LPS-induced nitrite production at 5 to 10 uM incubated for 1 hr prior to LPS-challenge measured after 24 hrs by Griess method; assay type: functional, cell-based
Outline: (§3)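 Glial cells from neonatal rat cerebral cortex; microglia and astrocytes separated by shaking and cultured 1 week. Purity >98% by OX42 and GFAP staining. Microglia kept with 10 ng/mL GM-CSF. Cells given compound for 1 h, then LPS (10 μg/mL) for 24 h. Nitrite in the supernatant measured by Griess reaction at 492/540 nm. Mean ± SD of six replications in three experiments.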

[7] = molecular target: T2, cGMP-inhibited 3',5'-cyclic phosphodiesterase 3A; assay: Inhibition of human recombinant PDE3A-mediated [3H]cAMP hydrolysis after 20 mins by scintillation proximity assay; outline: as §1
[8] = organism: Homo sapiens; assay: Selectivity index, ratio of IC50 for human recombinant PDE7A1 to IC50 for human recombinant PDE3A
Outline: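 Ratio of IC50 values for PDE7A1 and PDE3A, each obtained by scintillation proximity assay with [3H]cAMP for 20 min at 30 °C.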

[9] = molecular target: T1, High affinity 3',5'-cyclic-AMP phosphodiesterase 7A; assay: Competitive inhibition of human recombinant PDE7A1 using 5 nM to 2 uM cAMP as substrate by Lineweaver-Burk plot analysis
Outline: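 PDE7A1 scintillation proximity assay with unlabeled cAMP varied from 5 nM to 2 μM, against fixed [3H]cAMP tracer. Two inhibitor concentrations tested, with AMP formation measured. Data analysed by Lineweaver−Burk plots. Triplicate measurements, mean ± SEM.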

[10] = tested on: Microglia; assay: Antiinflammatory activity in rat microglia cells assessed as inhibition of LPS-induced nitrite production at 5 to 10 uM incubated for 1 hr prior to LPS-challenge measured after 24 hrs by Griess method; assay type: functional, cell-based; outline: as §3
[11] = molecular target: T3, High affinity 3',5'-cyclic-AMP phosphodiesterase 7A (Mus musculus) (UniProt P70453); assay: Inhibition of PDE7A1 in mouse RAW cells assessed as increase in cAMP level at 10 to 30 uM after 60 mins by enzyme immunoassay; assay type: cell-based
T3 sequence (whole entry): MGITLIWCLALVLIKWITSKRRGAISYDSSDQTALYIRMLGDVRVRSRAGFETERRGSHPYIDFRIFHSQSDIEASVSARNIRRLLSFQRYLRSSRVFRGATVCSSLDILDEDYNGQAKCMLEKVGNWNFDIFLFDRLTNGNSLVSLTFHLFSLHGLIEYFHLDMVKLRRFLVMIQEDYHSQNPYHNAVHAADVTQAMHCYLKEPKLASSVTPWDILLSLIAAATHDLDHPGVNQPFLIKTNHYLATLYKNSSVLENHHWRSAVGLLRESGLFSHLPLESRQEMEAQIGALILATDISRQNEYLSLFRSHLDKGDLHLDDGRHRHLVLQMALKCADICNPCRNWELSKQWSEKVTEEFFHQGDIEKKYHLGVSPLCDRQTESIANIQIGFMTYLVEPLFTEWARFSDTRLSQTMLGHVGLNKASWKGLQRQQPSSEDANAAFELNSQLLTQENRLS
Outline: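 RAW cells seeded at 3 × 10^4 per well and incubated overnight. Compound added for 60 min at 10 or 30 μM. Intracellular cAMP quantified by enzyme immunoassay kit.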

[12] = tested on: Astrocyte; assay: Antiinflammatory activity in rat astrocytes assessed as inhibition of LPS-induced nitrite production at 30 uM incubated for 1 hr prior to LPS-challenge measured after 24 hrs by Griess method; assay type: functional, cell-based; outline: as §3
[13] = tested on: Microglia; assay: Antiinflammatory activity in rat microglia cells assessed as inhibition of LPS-induced nitrite production at 30 uM incubated for 1 hr prior to LPS-challenge measured after 24 hrs by Griess method; assay type: functional, cell-based; outline: as §3
[14] = molecular target: T1, High affinity 3',5'-cyclic-AMP phosphodiesterase 7A; assay: Inhibition of PDE7A1
[15] = Permeability across after 2 hrs 30 mins by pig brain lipid membrane based PAMPA-BBB assay; assay type: ADME; conditions: read-out: permeability
Outline: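 PAMPA-BBB assay. Donor wells coated with porcine polar brain lipid in dodecane (20 mg/mL). Compound dissolved in EtOH/PBS pH 7.4; acceptor holds PBS/EtOH 70/30. Sandwich left 2 h 30 min at 25 °C. Concentrations read by UV at 3−5 wavelengths, in three wells and two independent runs. Ten reference drugs included for validation.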

[16] = organism: Homo sapiens; assay: Selectivity index, ratio of IC50 for human recombinant PDE3A to IC50 for human recombinant PDE7A1
[17] = molecular target: 3',5'-cyclic-AMP phosphodiesterase 4B (Homo sapiens, UniProt Q07343); assay: Inhibition of human recombinant PDE4B2 using fluorescein 3',5'-cyclic phosphate after 60 mins by IMAP fluorescence polarization assay
Sequence of 3',5'-cyclic-AMP phosphodiesterase 4B (Q07343 whole entry): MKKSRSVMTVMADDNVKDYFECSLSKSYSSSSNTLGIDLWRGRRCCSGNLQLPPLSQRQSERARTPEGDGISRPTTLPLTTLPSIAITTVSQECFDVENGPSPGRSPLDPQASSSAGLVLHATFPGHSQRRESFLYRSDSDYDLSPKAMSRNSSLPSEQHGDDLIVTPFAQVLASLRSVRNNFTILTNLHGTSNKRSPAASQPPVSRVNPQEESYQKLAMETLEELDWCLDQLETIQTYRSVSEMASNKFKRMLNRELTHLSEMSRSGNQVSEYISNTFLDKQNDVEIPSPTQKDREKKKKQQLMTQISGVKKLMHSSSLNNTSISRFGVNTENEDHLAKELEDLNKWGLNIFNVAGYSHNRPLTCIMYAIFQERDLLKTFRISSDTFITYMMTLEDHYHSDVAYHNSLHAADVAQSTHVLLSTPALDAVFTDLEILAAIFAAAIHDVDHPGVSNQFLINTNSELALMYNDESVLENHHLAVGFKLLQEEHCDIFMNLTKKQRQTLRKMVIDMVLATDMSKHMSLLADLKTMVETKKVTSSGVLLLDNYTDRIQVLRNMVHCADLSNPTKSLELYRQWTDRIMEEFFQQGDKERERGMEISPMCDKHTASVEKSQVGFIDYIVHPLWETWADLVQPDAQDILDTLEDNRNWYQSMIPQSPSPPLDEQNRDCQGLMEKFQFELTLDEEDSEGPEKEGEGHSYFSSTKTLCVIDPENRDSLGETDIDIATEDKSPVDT
Outline: (§4)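 IMAP fluorescence polarization assay. Human recombinant PDE4B2 or PDE4D3 (0.05 U) incubated with 1 nM fluorescein adenosine 3′,5′-cyclic phosphate for 60 min at ambient temperature. Stopped with IMAP binding reagent and left 1 h before reading FP. IC50 from a sigmoidal dose−response fit.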

[18] = tested on: Mus musculus; assay: Antiinflammatory activity in C57BL/6J mouse MOG(35 to 55)-induced experimental autoimmune encephalomyelitis model assessed as inhibition of clinical symptoms at 10 mg/kg, ip dosed daily for 26 days starting at day 5 after disease onset measured on day 42 post-immunization; assay type: functional, organism-based; parameters: dose 10 mg/kg
[19] = tested on: Mus musculus; assay: Toxicity in C57BL/6J mouse MOG(35 to 55)-induced experimental autoimmune encephalomyelitis model assessed as decrease in body weight at 10 mg/kg, ip dosed daily for 26 days starting at day 5 after disease onset measured on day 42 post-immunization; assay type: organism-based; parameters: dose 10 mg/kg, route intraperitoneal; conditions: in vivo, 624 h
[20] = molecular target: 3',5'-cyclic-AMP phosphodiesterase 4D (Homo sapiens, UniProt Q08499); assay: Inhibition of human recombinant PDE4D3 using fluorescein 3',5'-cyclic phosphate after 60 mins by IMAP fluorescence polarization assay; outline: as §4
Sequence of 3',5'-cyclic-AMP phosphodiesterase 4D (Q08499 whole entry): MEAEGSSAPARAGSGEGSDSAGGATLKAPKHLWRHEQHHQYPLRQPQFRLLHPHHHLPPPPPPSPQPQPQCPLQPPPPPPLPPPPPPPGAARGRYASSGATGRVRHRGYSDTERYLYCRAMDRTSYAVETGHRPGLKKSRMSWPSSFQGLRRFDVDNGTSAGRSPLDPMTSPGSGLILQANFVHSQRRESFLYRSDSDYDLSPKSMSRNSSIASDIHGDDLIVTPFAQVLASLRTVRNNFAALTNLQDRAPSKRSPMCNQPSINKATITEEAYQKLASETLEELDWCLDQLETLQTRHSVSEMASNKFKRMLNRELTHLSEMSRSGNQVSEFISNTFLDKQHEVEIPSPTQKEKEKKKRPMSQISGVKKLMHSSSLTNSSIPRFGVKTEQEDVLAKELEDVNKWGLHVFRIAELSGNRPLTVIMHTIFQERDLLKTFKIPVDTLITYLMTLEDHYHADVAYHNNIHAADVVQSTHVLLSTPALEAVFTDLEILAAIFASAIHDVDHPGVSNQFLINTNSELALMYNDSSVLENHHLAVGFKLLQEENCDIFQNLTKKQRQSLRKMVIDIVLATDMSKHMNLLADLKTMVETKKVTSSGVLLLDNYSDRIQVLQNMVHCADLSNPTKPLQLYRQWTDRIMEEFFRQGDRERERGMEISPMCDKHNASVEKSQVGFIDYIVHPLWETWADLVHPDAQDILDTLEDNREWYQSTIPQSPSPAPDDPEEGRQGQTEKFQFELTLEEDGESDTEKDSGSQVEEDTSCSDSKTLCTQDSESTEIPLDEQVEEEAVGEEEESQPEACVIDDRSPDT

[21] = molecular target: 3',5'-cyclic-AMP phosphodiesterase 7B (Homo sapiens) (UniProt Q9NP56); assay: Inhibition of human recombinant PDE7B-mediated [3H]cAMP hydrolysis at 10 uM after 20 mins by scintillation proximity assay; outline: as §1
Sequence of 3',5'-cyclic-AMP phosphodiesterase 7B (Homo sapiens) (Q9NP56 whole entry): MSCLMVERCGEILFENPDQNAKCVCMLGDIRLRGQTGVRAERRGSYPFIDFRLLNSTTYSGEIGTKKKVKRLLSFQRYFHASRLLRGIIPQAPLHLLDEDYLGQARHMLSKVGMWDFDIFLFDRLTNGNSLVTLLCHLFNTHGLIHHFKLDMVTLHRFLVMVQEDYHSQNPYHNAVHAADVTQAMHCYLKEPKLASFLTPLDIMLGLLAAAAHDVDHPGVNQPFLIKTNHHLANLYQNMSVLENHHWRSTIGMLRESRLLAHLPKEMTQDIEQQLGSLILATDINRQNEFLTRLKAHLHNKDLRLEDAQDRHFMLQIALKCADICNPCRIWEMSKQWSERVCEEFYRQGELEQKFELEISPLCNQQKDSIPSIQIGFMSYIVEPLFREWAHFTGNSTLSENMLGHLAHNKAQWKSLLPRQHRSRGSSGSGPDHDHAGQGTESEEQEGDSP

[22] = tested on: Mus musculus; assay: Antiinflammatory activity in C57BL/6J mouse MOG(35 to 55)-induced experimental autoimmune encephalomyelitis model assessed as inhibition of clinical symptoms at 10 mg/kg, ip dosed daily for 16 days starting at day 5 after disease onset measured on day 32 post-immunization; assay type: functional, organism-based; parameters: dose 10 mg/kg

T1 sequence (Q13946 whole entry): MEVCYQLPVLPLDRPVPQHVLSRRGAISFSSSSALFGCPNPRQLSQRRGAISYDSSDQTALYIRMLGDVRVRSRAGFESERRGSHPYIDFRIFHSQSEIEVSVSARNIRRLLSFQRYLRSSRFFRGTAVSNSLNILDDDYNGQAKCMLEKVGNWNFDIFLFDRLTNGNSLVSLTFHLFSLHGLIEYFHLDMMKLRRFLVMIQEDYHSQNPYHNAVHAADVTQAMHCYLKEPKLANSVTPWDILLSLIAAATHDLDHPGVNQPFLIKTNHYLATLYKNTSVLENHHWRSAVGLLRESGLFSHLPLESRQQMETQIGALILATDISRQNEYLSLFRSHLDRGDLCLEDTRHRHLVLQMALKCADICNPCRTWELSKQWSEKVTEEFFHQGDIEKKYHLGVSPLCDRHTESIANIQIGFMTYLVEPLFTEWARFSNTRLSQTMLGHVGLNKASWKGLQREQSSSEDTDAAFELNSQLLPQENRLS

COc1cc(COC(=O)c2ccc(-c3ccc(Cl)cc3Cl)o2)cc(OC)c1OC
inhibition [1]: 38.3%

COc1cc(CNC(=O)c2ccc(-c3ccc(C)cc3[N+](=O)[O-])o2)cc(OC)c1OC
Activity [2]: Non-toxic | IC50 [3]: 3.2 µM | inhibition [4]: 49.6% | inhibition [1]: 70.5% | Activity [5]: Non-toxic | Activity [6]: Active | IC50 [7]: 3.9 µM | Ratio IC50 [8]: 0.82 | Ki [9]: 7.22 µM | Activity [10]: Active

COc1cc(COC(=O)c2ccc(-c3ccccc3C(F)(F)F)o2)cc(OC)c1OC
Activity [2]: Non-toxic | IC50 [3]: 2.63 µM | inhibition [4]: 74.9% | inhibition [1]: 54.9% | Activity [5]: Non-toxic | Activity [6]: Active | IC50 [7]: 1.8 µM | Ratio IC50 [8]: 1.44 | Activity [10]: Active

CCOc1cc(COC(=O)c2ccc(-c3ccc(Cl)cc3Cl)o2)cc(OCC)c1OCC
inhibition [1]: 31.1%

COc1ccc(-c2ccc(C(=O)OCc3cc(OC)c(OC)c(OC)c3)o2)cc1
inhibition [1]: 14%

CCOc1cc(COC(=O)c2ccc(-c3ccccc3)o2)cc(OCC)c1OCC
inhibition [1]: 30.8%

Cc1ccc([N+](=O)[O-])cc1S(=O)(=O)N(C)C
IC50 [3]: 0.09 µM | inhibition [11]: Active | Activity [12]: Active | Activity [13]: Active

CCOC(=O)c1sc(NC(=O)C(CC)OC(=O)C(CC(C)C)NC(=O)c2ccccc2)nc1C (stereo not given)
IC50 [14]: 0.86 µM

COc1cc(C(=O)OCc2ccc(-c3ccc([N+](=O)[O-])cc3)o2)cc(OC)c1OC
IC50 [3]: 33.4 µM | inhibition [1]: 49.5%

COc1ccc(C2CNC(=O)C2)cc1OC1CCCC1 (stereo not given)
Activity [12]: Active | Activity [13]: Active

COc1cc(COC(=O)c2ccc(C)o2)cc(OC)c1OC
inhibition [1]: -9.9%

COc1ccc(COC(=O)c2ccc(-c3ccccc3)o2)cc1
inhibition [1]: 44.8%

CCOc1cc(C(=O)OCc2ccc(-c3ccc(C)cc3)o2)cc(OCC)c1OCC
inhibition [1]: 16.4%

CCOc1cc(COC(=O)c2ccc(-c3ccc([N+](=O)[O-])cc3)o2)cc(OCC)c1OCC
inhibition [1]: 29.2%

CCOc1cc(C(=O)OCc2ccc(-c3ccc([N+](=O)[O-])cc3)o2)cc(OCC)c1OCC
inhibition [1]: 39.9%

COc1cc(COC(=O)c2ccc(-c3ccc(C)cc3[N+](=O)[O-])o2)cc(OC)c1OC
inhibition [1]: 28.8%

COc1cc(COC(=O)c2ccc(-c3ccccc3)o2)cc(OC)c1OC
Activity [2]: Non-toxic | IC50 [3]: 5.17 µM | inhibition [4]: 46.1% | Papp at 2.5 h [15]: 8.1 ×10⁻⁶ cm/s | inhibition [1]: 57.9% | Ratio IC50 [16]: 10 | IC50 [17]: 12.4 µM | inhibition [11]: Active | Activity [5]: Non-toxic | Activity [6]: Active | Activity [18]: inactive | Activity [19]: Toxic | IC50 [7]: 54.6 µM | IC50 [20]: 66.3 µM | Ratio IC50 [8]: 0.09 | Ki [9]: 5.91 µM | inhibition [21]: 23.2% | Activity [10]: Active | Activity [22]: Active

COc1cc(C(=O)OCc2ccc(-c3ccc(Cl)cc3Cl)o2)cc(OC)c1OC
inhibition [1]: 24.4%

COc1cc(COC(=O)c2ccc(-c3ccc(Cl)cc3[N+](=O)[O-])o2)cc(OC)c1OC
Activity [2]: Non-toxic | IC50 [3]: 7.31 µM | inhibition [4]: 11% | inhibition [1]: 49.1% | Activity [5]: Non-toxic | Activity [6]: Active | Activity [10]: Active

COc1ccc(COC(=O)c2ccc(-c3ccc(Cl)cc3[N+](=O)[O-])o2)cc1
inhibition [1]: 41.6%

COc1cc(COC(=O)c2ccc(-c3ccccc3Cl)o2)cc(OC)c1OC
inhibition [1]: 34.6%

CC1CCCCC1NC(=O)C(c1ccccc1Cl)N(CCc1ccccc1Cl)C(=O)CCl (stereo not given)
IC50 [14]: 0.88 µM

COc1cc(CNC(=O)c2ccc(-c3cccc(C(F)(F)F)c3)o2)cc(OC)c1OC
inhibition [1]: 23.5%

COc1cc(COC(=O)c2ccc(-c3cccc(C(F)(F)F)c3)o2)cc(OC)c1OC
inhibition [1]: 14%

COc1cc(COC(=O)c2ccco2)cc(OC)c1OC
inhibition [1]: 10%

CCOc1cc(C(=O)OCc2ccc(-c3ccc([N+](=O)[O-])cc3C)o2)cc(OCC)c1OCC
inhibition [1]: 29% | IC50 [14]: 0.58 µM

CCOc1cc(C(=O)OCc2ccc(-c3ccc(Cl)cc3Cl)o2)cc(OCC)c1OCC
inhibition [1]: 3.7%

CCOc1cc(C(=O)OCc2ccc(-c3ccccc3)o2)cc(OCC)c1OCC
Activity [2]: Non-toxic | IC50 [3]: 12.3 µM | inhibition [4]: 3% | inhibition [1]: 48.8% | Activity [5]: Non-toxic | Activity [6]: Active | IC50 [7]: 104 µM | Ratio IC50 [8]: 0.12 | Activity [10]: Active

CCOc1cc(COC(=O)c2ccc(-c3ccc(C)cc3)o2)cc(OCC)c1OCC
inhibition [1]: 28%

COc1cc(COC(=O)c2ccc(-c3ccc([N+](=O)[O-])cc3)o2)cc(OC)c1OC
Activity [2]: Non-toxic | IC50 [3]: 14.1 µM | inhibition [4]: 57.1% | inhibition [1]: 48% | Activity [5]: Non-toxic | Activity [6]: Active | IC50 [7]: 3.4 µM | Ratio IC50 [8]: 4.15 | Activity [10]: Active

COc1cc(COC(=O)c2ccc(-c3cc(C(F)(F)F)ccc3Cl)o2)cc(OC)c1OC
inhibition [1]: 8%

COc1cc(COC(=O)c2ccc(-c3ccc(C)cc3)o2)cc(OC)c1OC
inhibition [1]: 30.7%

Reference: ChEMBL document CHEMBL2040739, “Effect of phosphodiesterase 7 (PDE7) inhibitors in experimental autoimmune encephalomyelitis mice. Discovery of a new chemically diverse family of compounds” (J Med Chem, 2012)
